From ChEMBL document CHEMBL1165950, “Design and synthesis of new potent anticancer pyrazoles with high FLT3 kinase inhibitory selectivity” (Bioorg Med Chem, 2010)

How the values were obtained:
Type in all cases: functional
HCT-15 [1] = test: Growth inhibition of human HCT15 cells after 48 hrs by sulforhodamine B assay; details: HCT-15, 48 h; for CC50: read-out: LC50 (the source's name)
Outline: (§1)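 NCI 60-cell screen, five-dose mode. Cells grown in RPMI 1640 with 5% FBS and 2 mM L-glutamine and plated at 5000-40,000 cells/well according to doubling time. After 24 h preincubation, a Tz plate was TCA-fixed. Five concentrations (10-fold or 1/2 log dilutions) were applied for 48 h at 37 °C. SRB staining read at 515 nm. IC50 taken from [(Ti-Tz)/(C-Tz)]×100 = 50.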

SK-MEL-5 = test: Cytotoxicity against human SK-MEL-5 cells assessed as cell growth at 10 uM after 48 hrs by sulforhodamine B assay; details: SK-MEL-5, 48 h, read-out: Activity
HCT-116 = test: Cytotoxicity against human HCT116 cells assessed as cell growth at 1 uM after 48 hrs by sulforhodamine B assay; details: HCT-116, 48 h, read-out: Activity
K562 = test: Cytotoxicity against human K562 cells assessed as cell growth at 100 nM after 48 hrs by sulforhodamine B assay; details: K562, 48 h, read-out: Activity
MDA-MB-231 = test: Cytotoxicity against human MDA-MB-231 cells assessed as cell growth at 10 uM after 48 hrs by sulforhodamine B assay; details: MDA-MB-231, 48 h, read-out: Activity
HOP-62 = test: Cytotoxicity against human HOP62 cells assessed as cell growth at 0.001 uM after 48 hrs by sulforhodamine B assay; details: HOP-62, 48 h, read-out: Activity
SK-OV-3 = test: Cytotoxicity against human SKOV3 cells assessed as cell growth at 100 nM after 48 hrs by sulforhodamine B assay; details: SK-OV-3, 48 h, read-out: Activity
HL-60(TB) = test: Growth inhibition of human HL-60(TB) cells after 48 hrs by sulforhodamine B assay; details: HL-60, 48 h
Outline: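 NCI 60-cell SRB screen. Cells in RPMI 1640 with 5% FBS and 2 mM L-glutamine are preincubated 24 h, then exposed to five concentrations (10-fold or 1/2-log dilutions from DMSO stock) for 48 h at 37 °C. Suspension cells are fixed with 80% TCA (final 16%), and A515 is read. IC50 is taken as the concentration where [(Ti−Tz)/(C−Tz)]×100 = 50, i.e. 50% reduction in net protein increase.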

MOLT-4 = test: Growth inhibition of human MOLT4 cells after 48 hrs by sulforhodamine B assay; details: MOLT-4, 48 h; outline: as §1
HCT-15 [2] = test: Cytotoxicity against human HCT15 cells assessed as cell growth at 1 uM after 48 hrs by sulforhodamine B assay; details: HCT-15, 48 h, read-out: Activity
ACHN [3] = test: Cytotoxicity against human ACHN cells assessed as cell growth at 1 uM after 48 hrs by sulforhodamine B assay; details: read-out: Activity
Outline: (§2)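 NCI-60 five-dose screen. Cells were grown in RPMI 1640 with 5% FBS and 2 mM L-glutamine, plated at 5000–40,000 cells/well and preincubated for 24 h. Time-zero plates were TCA-fixed. DMSO-solubilized drug was added at five concentrations (10-fold or ½-log serial dilutions) for 48 h at 37 °C, 5% CO2. Cells were TCA-fixed, stained with 0.4% SRB and read at 515 nm. Percent growth used time-zero, control and test absorbances.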

OVCAR-4 = test: Cytotoxicity against human OVCAR4 cells assessed as cell growth at 100 nM after 48 hrs by sulforhodamine B assay; details: OVCAR-4, 48 h, read-out: Activity
TK-10 = test: Growth inhibition of human TK10 cells after 48 hrs by sulforhodamine B assay; details: TK-10, 48 h; for CC50: read-out: LC50 (the source's name); outline: as §1
OVCAR-8 = test: Growth inhibition of human OVCAR8 cells after 48 hrs by sulforhodamine B assay; details: OVCAR-8, 48 h; for CC50: read-out: LC50 (the source's name); outline: as §1
U-251 = test: Cytotoxicity against human U251 cells assessed as cell growth at 0.01 uM after 48 hrs by sulforhodamine B assay; details: U-251, 48 h, read-out: Activity
EKVX [4] = test: Growth inhibition of human EKVX cells after 48 hrs by sulforhodamine B assay; details: for CC50: read-out: LC50 (the source's name)
Outline: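 NCI five-dose SRB assay in RPMI 1640 with 5% FBS and 2 mM L-glutamine. Cells were preincubated 24 h, then exposed 48 h at 37 °C to five concentrations (10-fold or half-log serial dilutions from DMSO stocks). TCA fixation, SRB staining, and absorbance at 515 nm followed. IC50 was taken where [(Ti−Tz)/(C−Tz)]×100 = 50, with Tz as time-zero cell density.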

UACC-62 = test: Cytotoxicity against human UACC62 cells assessed as cell growth at 0.001 uM after 48 hrs by sulforhodamine B assay; details: UACC-62, 48 h, read-out: Activity
PC-3 = test: Cytotoxicity against human PC3 cells assessed as cell growth at 0.001 uM after 48 hrs by sulforhodamine B assay; details: PC-3, 48 h, read-out: Activity
ACHN [5] = test: Cytotoxicity against human ACHN cells assessed as cell growth at 10 uM after 48 hrs by sulforhodamine B assay; details: read-out: Activity; outline: as §2
SNB-19 = test: Cytotoxicity against human SNB19 cells assessed as cell growth at 0.001 uM after 48 hrs by sulforhodamine B assay; details: SNB-19, 48 h, read-out: Activity
BT-549 = test: Cytotoxicity against human BT549 cells assessed as cell growth at 1 uM after 48 hrs by sulforhodamine B assay; details: BT-549, 48 h, read-out: Activity; outline: as §2
COLO 205 = test: Cytotoxicity against human COLO205 cells assessed as cell growth at 100 nM after 48 hrs by sulforhodamine B assay; details: COLO 205, 48 h, read-out: Activity
UO-31 = test: Cytotoxicity against human UO31 cells assessed as cell growth at 10 uM; details: read-out: Activity
Outline: (§3)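 NCI-60 screen: cells grown in RPMI 1640 with 5% FBS and 2 mM L-glutamine, plated at 5000–40,000 cells/well according to doubling time, and preincubated 24 h at 37 °C, 5% CO2. The single 10 µM dose (DMSO stock) was added, then incubated 48 h. Cells were TCA-fixed and stained with 0.4% SRB, read at 515 nm, and growth % calculated against time-zero and control plates.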

MDA-MB-435 = test: Cytotoxicity against human MDA-MB-435 cells assessed as cell growth at 10 uM; details: read-out: Activity; outline: as §3
[6] = Cytotoxicity against human Hs 578T cells assessed as cell growth at 0.01 uM after 48 hrs by sulforhodamine B assay; details: read-out: Activity
EKVX [7] = test: Cytotoxicity against human EKVX cells assessed as cell growth at 100 nM after 48 hrs by sulforhodamine B assay; details: read-out: Activity

SMILES	GI50 (HCT-15 [1]) [µM]	TGI (HCT-15 [1]) [µM]	CC50 (HCT-15 [1]) [µM]	growth at 10 µM (SK-MEL-5) [%]	growth at 1 µM (HCT-116) [%]	growth at 0.1 µM (K562) [%]	growth at 10 µM (MDA-MB-231) [%]	growth at 0.001 µM (HOP-62) [%]	growth at 0.1 µM (SK-OV-3) [%]	GI50 (HL-60(TB)) [µM]	LC50 (HL-60(TB)) [µM]	TGI (HL-60(TB)) [µM]	GI50 (MOLT-4) [µM]	LC50 (MOLT-4) [µM]	growth at 1 µM (HCT-15 [2]) [%]	growth at 1 µM (ACHN [3]) [%]	growth at 0.1 µM (OVCAR-4) [%]	TGI (TK-10) [µM]	CC50 (TK-10) [µM]	GI50 (OVCAR-8) [µM]	further results
Cc1cc(O)cc(-c2nn(CC#N)cc2-c2ccnc(-c3ccc(Oc4ccccc4)cc3)c2)c1	2.14	5.38	26.1	-100	-100	46	-62	93	101	2.25	> 100	5.94	2.03	> 100	-34	-4	106	15.1	43.6	2.08	TGI (MOLT-4): 6.82 µM; GI50 (TK-10): 4.25 µM; TGI (OVCAR-8): 5.54 µM; CC50 (OVCAR-8): 21.9 µM; growth at 0.01 µM (U-251): 92%; GI50 (EKVX [4]): 2.16 µM; TGI (EKVX [4]): 8.95 µM; CC50 (EKVX [4]): > 100 µM; growth at 0.001 µM (UACC-62): 92%; growth at 0.001 µM (PC-3): 98%; growth at 10 µM (ACHN [5]): -91%; growth at 0.001 µM (SNB-19): 101%; growth at 1 µM (BT-549): 4%; growth at 0.1 µM (COLO 205): 99%; growth at 10 µM (UO-31): 46.9%; growth at 10 µM (MDA-MB-435): 60.5%; growth at 0.01 µM [6]: 91%; growth at 0.1 µM (EKVX [7]): 77%
COc1cc(C)cc(-c2nn(CC#N)cc2-c2ccc(-c3cccc(C(C)=O)c3)nc2)c1	2.14	> 100	> 100	-75	1	27	1	84	104	1.78	> 100	15.1	3.35	> 100	12	24	92	11.5	> 100	3.16	TGI (MOLT-4): > 100 µM; GI50 (TK-10): 3.28 µM; TGI (OVCAR-8): 35.2 µM; CC50 (OVCAR-8): > 100 µM; growth at 0.01 µM (U-251): 92%; GI50 (EKVX [4]): 3.98 µM; TGI (EKVX [4]): 50.7 µM; CC50 (EKVX [4]): > 100 µM; growth at 0.001 µM (UACC-62): 94%; growth at 0.001 µM (PC-3): 94%; growth at 10 µM (ACHN [5]): 4%; growth at 0.001 µM (SNB-19): 101%; growth at 1 µM (BT-549): 5%; growth at 0.1 µM (COLO 205): 88%; growth at 10 µM (UO-31): 33.8%; growth at 10 µM (MDA-MB-435): -27.8%; growth at 0.01 µM [6]: 100%; growth at 0.1 µM (EKVX [7]): 89%
Cc1cc(O)cc(-c2nn(CC#N)cc2-c2ccnc(-c3ccc(N(C)C)cc3)c2)c1	3.36	18.2	> 100	-93	2	80	-21	92	101	3.14	> 100	12.9	3.17	> 100	14	18	101	57.8	> 100	4.2	TGI (MOLT-4): 46 µM; GI50 (TK-10): 8.4 µM; TGI (OVCAR-8): 69.4 µM; CC50 (OVCAR-8): > 100 µM; growth at 0.01 µM (U-251): 94%; GI50 (EKVX [4]): 3.92 µM; TGI (EKVX [4]): 92.8 µM; CC50 (EKVX [4]): > 100 µM; growth at 0.001 µM (UACC-62): 90%; growth at 0.001 µM (PC-3): 105%; growth at 10 µM (ACHN [5]): -30%; growth at 0.001 µM (SNB-19): 96%; growth at 1 µM (BT-549): 4%; growth at 0.1 µM (COLO 205): 94%; growth at 10 µM (UO-31): 52.4%; growth at 10 µM (MDA-MB-435): -43.2%; growth at 0.01 µM [6]: 95%; growth at 0.1 µM (EKVX [7]): 81%
COc1cc(C)cc(-c2c(-c3ccnc(-c4ccc(C(C)=O)cc4)c3)cnn2CC#N)c1	3.14	> 100	> 100	-35	-27	47	26	94	102	2.26	> 100	6.5	2.63	> 100	12	21	105	> 100	> 100	2.86	TGI (MOLT-4): > 100 µM; TGI (OVCAR-8): > 100 µM; CC50 (OVCAR-8): > 100 µM; growth at 0.01 µM (U-251): 89%; GI50 (EKVX [4]): 5.8 µM; TGI (EKVX [4]): > 100 µM; CC50 (EKVX [4]): > 100 µM; growth at 0.001 µM (UACC-62): 93%; growth at 0.001 µM (PC-3): 101%; growth at 10 µM (ACHN [5]): 24%; growth at 0.001 µM (SNB-19): 102%; growth at 1 µM (BT-549): 17%; growth at 0.1 µM (COLO 205): 102%; growth at 10 µM (UO-31): 57.4%; growth at 10 µM (MDA-MB-435): 10.6%; growth at 0.01 µM [6]: 98%; growth at 0.1 µM (EKVX [7]): 91%
COc1cc(C)cc(-c2c(-c3ccnc(-c4ccc(N(C)C)cc4)c3)cnn2CC#N)c1	0.0766	> 100	> 100	-39	-33	7	25	99	37	0.105	> 100	0.465	0.271	> 100	9	19	33	> 100	> 100	0.236	GI50 (TK-10): 0.636 µM; TGI (OVCAR-8): > 100 µM; CC50 (OVCAR-8): > 100 µM; growth at 0.01 µM (U-251): 41%; GI50 (EKVX [4]): 0.29 µM; TGI (EKVX [4]): > 100 µM; CC50 (EKVX [4]): > 100 µM; growth at 0.001 µM (UACC-62): 96%; growth at 0.001 µM (PC-3): 101%; growth at 10 µM (ACHN [5]): 16%; growth at 0.001 µM (SNB-19): 90%; growth at 1 µM (BT-549): -29%; growth at 0.1 µM (COLO 205): 7%; growth at 10 µM (UO-31): 22.1%; growth at 10 µM (MDA-MB-435): -14.7%; growth at 0.01 µM [6]: 58%; growth at 0.1 µM (EKVX [7]): 14%
